# According to publication PMC4827872 (Chemical research in toxicology, 2015):
# Like-named read-outs stand apart in the source and are kept apart here. Where a SMILES comes first, the peptide text is derived from it. The star is where a group is joined. Cbz = O=C(OCc1ccccc1)*
# T1: DIO2 (Homo sapiens, UniProt Q92813)
# T1 sequence (Q92813 1-273): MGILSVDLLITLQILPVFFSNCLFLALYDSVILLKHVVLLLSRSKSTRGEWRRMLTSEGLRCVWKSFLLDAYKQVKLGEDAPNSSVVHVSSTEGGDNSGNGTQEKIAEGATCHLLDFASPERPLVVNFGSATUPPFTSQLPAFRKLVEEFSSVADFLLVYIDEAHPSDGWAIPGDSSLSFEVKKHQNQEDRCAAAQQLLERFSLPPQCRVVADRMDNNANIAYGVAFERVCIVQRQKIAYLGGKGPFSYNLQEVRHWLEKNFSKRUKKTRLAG
# B1: DIO2 (Homo sapiens) (protein)
# chain: T1 sequence (Q92813 1-273)
# Key:
# DIO2 [1] = target: T1, DIO2; assay: In vitro DIO2 kinetics and inhibition in microsomal preparations of H4 cells; format: biochemical; details: for concentrations at which DIO2 activity was inhibited / Vmax of DIO2 with inhibitor added: H4 microsomes; for concentrations at which DIO2 activity was inhibited: 2 nM T4
# cultured cells [2] = assay: Cell viability; format: cell-based; details: for decrease in viability: 5 µM, 24 h exposure; for significant effects on viability: any doses less than 7.5 µM, 24 h
# DIO2 [3] = target: T1, DIO2; assay: DIO2 activity in H4 glioma cells exposed to PBDEs/OH-BDEs; format: cell-based; details: for Significant DIO2 Effects in H4 Cells (%Ctrl): at the lowest dose that significantly decreased DIO2 activity; for decrease in DIO2 activity with MG132 coexposure: plus 10 µM MG132
# [4] = human serum, cited from earlier work
# DIO2 mRNA = DIO2 mRNA expression; format: cell-based, human; details: 6 h; for DIO2 mRNA expression level vs control: 3 doses
# cultured cells [5] = assay: Cell membrane damage; format: cell-based; details: 24 h; for membrane damage vs control: doses less than 50 µM; for significant effects on membrane damage: any doses less than 7.5 µM
# Outline: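 Cells in 96-well plates, switched to serum-free A-DMEM with 30 nM selenium 24 h beforehand, then exposed 24 h to test compound added from 1,000× DMSO stocks (final DMSO 0.1%). Membrane damage was read as glucose-6-phosphate dehydrogenase activity released into the medium. Values were normalized to well DNA content and to DMSO vehicle controls.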
# DIO2 [6] = target: T1, DIO2; assay: DIO2 activity in primary human astrocyte cells exposed to test compounds; format: cell-based
# Outline: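 Primary human astrocytes were grown on gelatin-coated dishes, moved to serum-free A-DMEM (30 nM selenium) 24 h before use, and induced with 10 µM forskolin. Exposure was 6 h (0.1% DMSO), with 100 nM rT3 as positive control. Microsomes (100,000×g, 60 min) were incubated 75 min at 37°C with DTT/EDTA/glycerol buffer. Net T3 was measured by LC/MS/MS (fmol min−1 mg protein−1) and expressed as % vehicle control; n=8 from 2 experiments.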
# [7] = Biotransformation assay in cultured cells; format: in vitro ADME, human; details: cells exposed for up to 48 h; 1 µM
# [8] = substrate: NC(Cc1cc(I)c(Oc2cc(I)c(O)c(I)c2)c(I)c1)C(=O)O; assay: In vitro DIO2 kinetics and inhibition in microsomal preparations of H4 cells; format: biochemical, human; details: other: H4 microsomal fraction; T4 as substrate; no inhibitor; 37.0 °C
# [9] = H4 cells, 5,000 nM, 6 h exposure
# [10] = H4 glioma cells, doses of approximately 1–5 µM (abstract)
# [11] = calculated assuming serum lipid 6.36 mg mL−1, ref 53
# [12] = geometric mean or median, ref 53
# [13] = H4 cells, 500 nM, 6 h, relative to MG132 control
# [14] = Homo sapiens, read-out: DIO2 mRNA expression ratio relative to the control value of 1.0
# [15] = calculated assuming serum lipid 6.36 mg mL−1, ref 36
# [16] = calculated assuming serum lipid 6.36 mg mL−1, ref 5
# [17] = calculated assuming serum lipid 6.36 mg mL−1, ref 43
# [18] = calculated assuming serum lipid 6.36 mg mL−1, ref 52
# [19] = geometric mean or median, ref 5
# [20] = geometric mean or median, ref 43
# [21] = geometric mean or median, ref 52
molecule,measurement,setting,value
Oc1c(Br)ccc(Oc2ccc(Br)cc2Br)c1Br [3-OH-BDE-47],concentrations at which DIO2 activity was inhibited,DIO2 [1],> 1 µM
same,Ki,"DIO2 [1]; read-out: Ki for DIO2, calculated from IC50, measured T4 concentration and Km",1.6 µM
same,decrease in viability,cultured cells [2],31.7 ± 7.8%
same,lowest dose that significantly decreased DIO2 activity,DIO2 [3]; H4 cells,"~1,000 nM"
same,decrease in DIO2 activity,"DIO2 [3]; H4 cells, 1,000 nM, 1 h exposure",71.1 ± 13.7%
same,decrease in DIO2 activity,"DIO2 [3]; H4 cells, 1,000 nM, 6 h exposure",52.1 ± 8.5%
same,decrease in DIO2 activity,"DIO2 [3]; H4 cells, 1,000 nM, 12 h exposure",not significantly different from control
same,decrease in DIO2 activity,DIO2 [3]; [9],68.2 ± 13.9%
same,decrease in DIO2 activity,DIO2 [3]; [10],45–80%
same,Significant DIO2 Effects in H4 Cells (%Ctrl),DIO2 [3],71.1%
same,Average Serum Concentration,[4]; [11],0.020 nM
same,Average Serum Concentration,[4]; [12],1.6 ng/g lipid
same,DIO2 mRNA expression level vs control,DIO2 mRNA; H4 cells,not significantly different from control
same,membrane damage vs control,cultured cells [5],not significantly different from control
Oc1cc(Oc2cc(Br)c(Br)cc2Br)c(Br)cc1Br [5’-OH-BDE-99],IC50,DIO2 [1],16.6 ± 1.1 µM
same,Ki,DIO2 [1],7.11 µM
same,concentrations at which DIO2 activity was inhibited,DIO2 [1],> 1 µM
same,Vmax of DIO2 with inhibitor added,DIO2 [1]; 15 µM 5’-OH-BDE-99 added,47.2 ± 8.0 fmol min^−1 mg protein^−1
same,significant effects on viability,cultured cells [2],not detected
same,inhibition at 1 µM,"DIO2 [3]; 6 h, read-out: decrease in DIO2 activity, H4 cells, 1,000 nM, 6 h exposure",57.4 ± 1.2%
same,inhibition at 5 µM,"DIO2 [3]; 6 h, read-out: decrease in DIO2 activity, H4 cells, 5,000 nM, 6 h exposure",63.6 ± 2%
same,inhibition at 1 µM,"DIO2 [3]; 12 h, read-out: decrease in DIO2 activity, H4 cells, 1,000 nM, 12 h exposure",55.7 ± 5.4%
same,lowest dose that significantly decreased DIO2 activity,DIO2 [3]; H4 cells,"~1,000 nM"
same,decrease in DIO2 activity with MG132 coexposure,DIO2 [3]; [13],37.0 ± 2.6%
same,decrease in DIO2 activity,DIO2 [3]; [10],45–80%
same,Significant DIO2 Effects in H4 Cells (%Ctrl),DIO2 [3],57.4%
same,Average Serum Concentration,[4]; [12],22 ng/g lipid
same,mrna remaining at 5 µM,DIO2 mRNA; [14],64 ± 12%
same,significant effects on membrane damage,cultured cells [5],not detected
Oc1cc(Br)cc(Br)c1Oc1ccc(Br)cc1Br [6-OH-BDE-47],decrease in viability,cultured cells [2],32.0 ± 8.2%
same,lowest dose that significantly decreased DIO2 activity,DIO2 [3]; H4 cells,"5,000 nM"
same,decrease in DIO2 activity,DIO2 [3]; [9],57.1 ± 11.4%
same,decrease in DIO2 activity,DIO2 [3]; [10],45–80%
same,Significant DIO2 Effects in H4 Cells (%Ctrl),DIO2 [3],57.1%
same,Average Serum Concentration,[4]; [15],0.0022 nM
same,Maximum Serum Concentration,[4]; [15],0.137 nM
same,Average Serum Concentration,[4]; [11],0.13 nM
same,Average Serum Concentration,"[4]; geometric mean or median, ref 36",0.17 ng/g lipid
same,Average Serum Concentration,[4]; [12],9.9 ng/g lipid
same,Average Serum Concentration,"[4]; geometric mean or median, ref 54",0.0131 nM
same,Maximum Serum Concentration,[4]; ref 36,10.8 ng/g lipid
same,Maximum Serum Concentration,[4]; ref 54,0.336 nM
same,DIO2 mRNA expression ratio relative to the control value of 1.0,"DIO2 mRNA; H4 cells, 5,000 nM, normalized to RPL13A",0.59 ± 0.08
same,membrane damage vs control,cultured cells [5],not significantly different from control
Brc1ccc(Oc2ccc(Br)cc2Br)c(Br)c1 [BDE-47],significant effects on viability,cultured cells [2],not detected
same,effect on DIO2 activity,"DIO2 [3]; H4 cells, any of the exposure concentrations, 6 h exposure",did not significantly alter
same,Significant DIO2 Effects in H4 Cells (%Ctrl),DIO2 [3],None
same,Average Serum Concentration,[4]; [16],0.305 nM
same,Maximum Serum Concentration,[4]; [16],4.58 nM
same,Average Serum Concentration,[4]; [17],1.01 nM
same,Maximum Serum Concentration,[4]; [17],1.94 nM
same,Average Serum Concentration,[4]; [18],1.02 nM
same,Maximum Serum Concentration,[4]; [18],60.7 nM
same,Average Serum Concentration,[4]; [19],23.3 ng/g lipid
same,Average Serum Concentration,[4]; [20],77 ng/g lipid
same,Average Serum Concentration,[4]; [21],77.8 ng/g lipid
same,Maximum Serum Concentration,[4]; ref 5,350 ng/g lipid
same,Maximum Serum Concentration,[4]; ref 43,148 ng/g lipid
same,Maximum Serum Concentration,[4]; ref 52,"4,640 ng/g lipid"
same,DIO2 mRNA expression level vs control,DIO2 mRNA; H4 cells,not significantly different from control
same,significant effects on membrane damage,cultured cells [5],not detected
Brc1ccc(Oc2cc(Br)c(Br)cc2Br)c(Br)c1 [BDE-99],Ki,DIO2 [1],33.3 µM
same,concentrations at which DIO2 activity was inhibited,DIO2 [1],> 1 µM
same,Vmax of DIO2 with inhibitor added,DIO2 [1]; 20 µM BDE-99 added,50.6 ± 5.6 fmol min^−1 mg protein^−1
same,inhibition at 90 µM,DIO2 [1]; read-out: maximum inhibition of DIO2,45%
same,significant effects on viability,cultured cells [2],not detected
same,inhibition at 0.5 µM,"DIO2 [6]; 6 h, read-out: decrease in DIO2 activity",51.8 ± 8.6%
same,decrease in DIO2 activity,"DIO2 [6]; primary astrocyte cells, doses of 500 nM or greater (abstract)",50%
same,inhibition at 0.5 µM,"DIO2 [3]; 6 h, read-out: decrease in DIO2 activity, H4 cells, 500 nM, 6 h exposure",82.9 ± 6.7%
same,inhibition at 2.5 µM,"DIO2 [3]; 6 h, read-out: decrease in DIO2 activity, H4 cells, 2,500 nM, 6 h exposure",80.8 ± 4.7%
same,inhibition at 0.5 µM,"DIO2 [3]; 12 h, read-out: decrease in DIO2 activity, H4 cells, 500 nM, 12 h exposure",64.6 ± 2.8%
same,decrease in DIO2 activity with MG132 coexposure,DIO2 [3]; [13],45.5 ± 3.8%
same,decrease in DIO2 activity,"DIO2 [3]; H4 cells, doses of 500 nM or greater (abstract)",up to 80%
same,Significant DIO2 Effects in H4 Cells (%Ctrl),DIO2 [3],82.9%
same,decrease in DIO2 activity,"DIO2 [3]; both cell types (primary astrocytes and H4 glioma), exposure for a few hours",approximately 50%
same,Average Serum Concentration,[4]; [19],6.39 ng/g lipid
same,Average Serum Concentration,[4]; [20],3.0 ng/g lipid
same,Average Serum Concentration,[4]; [21],26.1 ng/g lipid
same,Maximum Serum Concentration,[4]; ref 5,225 ng/g lipid
same,Maximum Serum Concentration,[4]; ref 43,33 ng/g lipid
same,Maximum Serum Concentration,[4]; ref 52,"1,200 ng/g lipid"
same,mrna remaining at 0.5 µM,DIO2 mRNA; [14],63 ± 6%
same,mrna remaining at 2.5 µM,DIO2 mRNA; [14],59 ± 10%
same,metabolites formed in cells or cell culture media,[7],Neither OH-BDEs nor debrominated PBDE metabolites were detected
same,significant effects on membrane damage,cultured cells [5],not detected
"CC(C)C[C@@H](C=O)NC(=O)[C@H](CC(C)C)NC(=O)[C@H](CC(C)C)NC(=O)OCc1ccccc1 [MG132, reference compound] (Cbz-Leu-Leu-Leu-aldehyde)",increase in basal DIO2 activity,"DIO2 [3]; H4 cells, 10 µM",73.5 ± 17.9%
"N[C@@H](Cc1ccc(Oc2cc(I)c(O)c(I)c2)c(I)c1)C(=O)O [rT3, 3,3’,5’ Triiodothyronine, reference compound]",decrease in DIO2 activity,"DIO2 [6]; primary human astrocytes, 100 nM, 6 h, positive control",49.4 ± 4.1%
same,decrease in DIO2 activity,"DIO2 [3]; H4 cells, 100 nM, 6 h, no inhibitor coexposure (Figure 8)",55.9% ± 3.6
same,decrease in DIO2 activity with MG132 coexposure,"DIO2 [3]; H4 cells, 100 nM, 6 h",25.8 ± 2.3%
B1,Km,[8],3.49 ± 0.94 nM
same,Vmax,[8],47.5 ± 2.9 fmol min^−1 mg protein^−1
